In PubChem BioAssay:
Calls of active or inactive are those of the source.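 How the source made its calls, unless noted: active means duplicate-averaged activation above buffer control mean plus 5 SD of those controls; inactive means the rest.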

Experiments:
[1] = nonspecific flux increase, KCNQ1-free cells – parental CHO cells, counter-screen for KCNQ1 potentiator project (AID 493006); conditions: parental CHO-K1 cells, FluxOR thallium flux, at 10 µM; hits give high values
How it was run: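 Assay system: Untransfected host CHO-K1 cells with FluxOR thallium dye | Probe or stimulus: Potassium/thallium depolarization pulse | Schedule: Overnight 37 °C plating, 90 min RT dye, 20 min compound | Detection: Kinetic thallium-flux fluorescence | Read-out: Max-minus-min fluorescence over baseline, percent of buffer-to-R-L3 span | Benchmarks: Low control buffer, high control R-L3 activator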

[2] = target: Potassium voltage-gated channel subfamily KQT member 1 (Homo sapiens) (UniProt P51787); assay: enhancement of KCNQ1 channel thallium flux – FluxOR thallium flux, CHO cells, duplicates, confirmation (AID 493007;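 active means potentiation averaged over duplicate wells exceeding buffer-only control mean by more than 3 SD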;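 on outcome: cells depolarized by a potassium plus thallium sulfate stimulus after compound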); conditions: KCNQ1 cell line, FluxOR thallium flux fluorescence, at 10 µM; hits give high values, % of reference activator effect, buffer zero
Chain of Potassium voltage-gated channel subfamily KQT member 1 (Homo sapiens) (P51787 whole entry, looked up): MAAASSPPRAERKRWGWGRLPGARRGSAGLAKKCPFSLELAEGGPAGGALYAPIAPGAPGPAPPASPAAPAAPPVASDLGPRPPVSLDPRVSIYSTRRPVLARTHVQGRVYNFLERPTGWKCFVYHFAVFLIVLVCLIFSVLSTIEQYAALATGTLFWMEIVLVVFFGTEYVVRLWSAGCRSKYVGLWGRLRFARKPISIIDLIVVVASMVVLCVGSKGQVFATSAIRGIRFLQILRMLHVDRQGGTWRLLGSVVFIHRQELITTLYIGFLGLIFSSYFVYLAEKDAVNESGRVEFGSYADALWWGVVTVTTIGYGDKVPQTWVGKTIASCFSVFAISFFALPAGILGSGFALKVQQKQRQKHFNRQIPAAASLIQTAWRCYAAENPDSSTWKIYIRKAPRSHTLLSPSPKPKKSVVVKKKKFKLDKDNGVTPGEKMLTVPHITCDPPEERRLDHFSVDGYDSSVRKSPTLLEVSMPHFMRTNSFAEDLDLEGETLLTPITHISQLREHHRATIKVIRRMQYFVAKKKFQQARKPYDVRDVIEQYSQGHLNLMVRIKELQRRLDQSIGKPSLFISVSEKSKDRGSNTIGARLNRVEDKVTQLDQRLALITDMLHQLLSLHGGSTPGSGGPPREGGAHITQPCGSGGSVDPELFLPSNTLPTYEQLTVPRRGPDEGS
How it was run: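 Material: KCNQ1-expressing CHO cell line; Incubation: FluxOR dye loading 90 min, compound exposure 20 min, room temperature; Detection: FluxOR Tl+ flux fluorescence, 10 s baseline plus 110 s recording; Read-out: percent activation between buffer and R-L3 responses; Control set: buffer-only wells as 0% and R-L3 activator as 100%; Replication: duplicate wells per compound.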

[3] = target: Potassium voltage-gated channel subfamily KQT member 2 (Rattus norvegicus) (UniProt O88943); assay: KCNQ2 thallium flux enhancement – KCNQ2-CHO-K1 cells, selectivity assay for KCNQ1 potentiator project (AID 493009;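 active means mean duplicate potentiation above the buffer control mean plus 5 SD of buffer wells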;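 further: assay conditions were tuned for KCNQ1 rather than KCNQ2 modulators; signal is max minus min fluorescence divided by baseline after thallium stimulus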); conditions: FluxOR thallium flux fluorescence, at 10 µM; hits give high values, scaled: buffer 0, activator control 100
Chain of Potassium voltage-gated channel subfamily KQT member 2 (Rattus norvegicus) (O88943 whole entry, looked up): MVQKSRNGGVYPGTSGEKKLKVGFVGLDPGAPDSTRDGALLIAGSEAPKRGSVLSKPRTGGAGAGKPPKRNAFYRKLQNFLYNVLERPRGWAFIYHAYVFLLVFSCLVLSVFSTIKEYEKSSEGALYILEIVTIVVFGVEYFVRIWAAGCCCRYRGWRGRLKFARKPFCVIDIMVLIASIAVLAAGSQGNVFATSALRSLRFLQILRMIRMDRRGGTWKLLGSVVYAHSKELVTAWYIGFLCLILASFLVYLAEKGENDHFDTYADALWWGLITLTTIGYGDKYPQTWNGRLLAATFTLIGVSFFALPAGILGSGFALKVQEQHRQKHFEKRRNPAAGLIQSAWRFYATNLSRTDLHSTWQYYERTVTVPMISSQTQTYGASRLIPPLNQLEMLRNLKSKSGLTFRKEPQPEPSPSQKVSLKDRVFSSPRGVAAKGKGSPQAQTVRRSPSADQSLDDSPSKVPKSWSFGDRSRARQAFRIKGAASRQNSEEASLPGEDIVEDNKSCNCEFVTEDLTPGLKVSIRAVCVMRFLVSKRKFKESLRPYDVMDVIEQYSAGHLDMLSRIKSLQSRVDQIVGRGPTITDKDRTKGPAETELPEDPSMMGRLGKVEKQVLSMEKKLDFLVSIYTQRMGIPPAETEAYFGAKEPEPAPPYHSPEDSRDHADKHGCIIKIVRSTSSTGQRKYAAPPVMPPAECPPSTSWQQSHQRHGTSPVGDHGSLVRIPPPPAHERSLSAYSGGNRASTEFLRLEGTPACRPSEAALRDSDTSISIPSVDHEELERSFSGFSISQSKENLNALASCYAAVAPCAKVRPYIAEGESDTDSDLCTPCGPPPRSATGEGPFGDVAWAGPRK

[4] = target: Potassium voltage-gated channel subfamily KQT member 1 (Homo sapiens) (UniProt P51787); assay: KCNQ1 activators by electrophysiology – IonWorks patch clamp, KCNQ1-CHO cells, orthogonal assay for KCNQ1 potentiator project, confirmation (AID 493184;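 active means current rise at least 3 SD above the untreated control mean in each of two repeat wells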); conditions: automated patch clamp current, at 10 µM; hits give high values
How it was run: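 assay system = KCNQ1-expressing CHO cells | medium = external bath solution at pH 7.4 | probe or stimulus = 2,000 ms depolarization, -90 to +40 mV | compound dosing = 10 µM final, single point | measured by = automated voltage clamp, amphotericin B perforated patch | measure = percent current increase versus pre-compound level | replication = duplicates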

CCOC(=O)c1c(NC(=S)NCc2ccccc2)sc2c1CCN(C(=O)OCC)C2
inactive: outcome [1] | outcome [2] | outcome [3] | outcome [4]

O=C(COC(=O)C1CCC(=O)N1)Nc1ccc(Oc2ccccc2)cc1 (stereo not given)
inactive: outcome [1] | outcome [2] | outcome [3] | outcome [4]

O=C(COc1cccnc1[N+](=O)[O-])Nc1cccc(S(=O)(=O)N2CCCCC2)c1
inactive: outcome [1] | outcome [2] | outcome [3] | outcome [4]

O=C(Nc1ccccc1)C1=C(c2ccccc2)S(=O)(=O)CCS1(=O)=O
inactive: outcome [1] | outcome [2] | outcome [3] | outcome [4]

Nc1nc(COc2ccccc2C=O)nc(Nc2ccccc2)n1
inactive: outcome [1] | outcome [2] | outcome [3] | outcome [4]

Cc1ccc(OCCCC(=O)NCc2ccco2)c(C)c1
inactive: outcome [1] | outcome [2] | outcome [3] | outcome [4]

COc1cccc(N(C(=O)Cn2nnc(-c3ccc(C)o3)n2)C(C(=O)NC2CCCC2)c2ccncc2)c1 (stereo not given)
inactive: outcome [1] | outcome [2] | outcome [3] | outcome [4]

Cc1ccccc1C(=O)NCc1ccncc1
inactive: outcome [1] | outcome [2] | outcome [3] | outcome [4]

Cc1cc(Cl)c(S(=O)(=O)Nc2ccc3c(c2)OCO3)cc1OCC(N)=O
inactive: outcome [1] | outcome [2] | outcome [3] | outcome [4]

Cc1ccc(S(=O)(=O)N2CCCC(C(=O)Nc3ccc(C(=O)O)cc3)C2)cc1Cl (stereo not given)
inactive: outcome [1] | outcome [2] | outcome [3] | outcome [4]

COc1ccc2c(c1)c(=O)c(C(=O)O)c(-c1ccc3c(c1)OCO3)n2C
inactive: outcome [1] | outcome [2] | outcome [3] | outcome [4]

O=C(NC(=S)Nc1ccccc1Cl)c1cncc(Br)c1
inactive: outcome [1] | outcome [2] | outcome [3] | outcome [4]

COC(=O)C1=NN(C(=O)c2ccc(Cl)cc2)C(O)(c2ccccc2)C1 (stereo not given)
inactive: outcome [4]
active: activation [1] 426% | potentiation [2] 150% | potentiation [3] 392%

O=C(NC(=S)Nc1ccccc1N1CCCCC1)c1cccs1
inactive: outcome [4]
active: activation [1] 212% | potentiation [2] 133% | potentiation [3] 234%

Cc1ccc(/C=N/Nc2nc(C(C)(C)C)cs2)o1
inactive: outcome [1] | outcome [2] | outcome [3] | outcome [4]

Oc1c(Br)cc(Br)cc1C=NCc1ccccc1
active: activation [1] 147% | potentiation [2] 21.5%
inactive: outcome [3] | outcome [4]

CC(C)c1ccc(OCC(=O)NNC(=S)NC(=O)c2ccco2)c(Br)c1
inactive: outcome [4]
active: activation [1] 154% | potentiation [2] 68.5% | potentiation [3] 232%

S=c1[nH]nc(-c2ccco2)n1/N=C/c1ccc(Cl)c(Cl)c1
inactive: outcome [4]
active: activation [1] 512% | potentiation [2] 290% | potentiation [3] 145%

O=c1[nH]c2ccc(Cl)cc2c(-c2ccccc2)c1N1CCN(CCO)CC1
inactive: outcome [1] | outcome [2] | outcome [3] | outcome [4]

COc1ccc(NC(=O)CCCSc2nc(-c3ccco3)cc(C(F)(F)F)n2)cc1OC
inactive: outcome [1] | outcome [2] | outcome [3] | outcome [4]

CCCc1cc(=O)n2[nH]cc(-c3ccc(Cl)cc3)c2n1
active: activation [1] 168% | potentiation [2] 36% | potentiation [3] 164%
inactive: outcome [4]

COc1ccc(C2c3ccc4ccccc4c3Oc3ncn(CCN4CCOCC4)c(=N)c32)cc1 (stereo not given)
inactive: outcome [1] | outcome [2] | outcome [3] | outcome [4]

CC(=O)c1cc2c(cc1NC(=O)CN1Cc3ccccc3C1=O)OCO2
inactive: outcome [1] | outcome [2] | outcome [3] | outcome [4]

O=[N+]([O-])c1ccc(/C=C/C2=NN(c3ccccc3)C(c3ccco3)C2)o1 (stereo not given)
inactive: outcome [1] | outcome [2] | outcome [3] | outcome [4]

Cc1c(/C=N\NC(=O)c2ccc(F)cc2)cnn1C
inactive: outcome [1] | outcome [2] | outcome [3] | outcome [4]

C[C@@H](NC(=O)OC(C)(C)C)c1nnc(S(=O)(=O)Cc2ccccc2)o1
active: potentiation [3] 158%
inactive: outcome [1] | outcome [2] | outcome [4]

CC(OC(=O)CC1Sc2ccccc2NC1=O)C(=O)NC1CCCC1 (stereo not given)
inactive: outcome [1] | outcome [2] | outcome [3] | outcome [4]

C=CCn1c(=S)[nH]c2scc(-c3ccc(C)o3)c2c1=O
active: activation [1] 550% | potentiation [2] 276% | potentiation [3] 580%
inactive: outcome [4]

Cc1nn2c(c1-c1ccccc1)NC1=C(C(=O)CCC1)C2c1ccccc1 (stereo not given)
inactive: outcome [1] | outcome [2] | outcome [3] | outcome [4]

O=C(O)c1ccc2c(c1)C(=O)N(Cc1ccccc1)C2=O
inactive: outcome [1] | outcome [2] | outcome [3] | outcome [4]
